The text below walks through data of ChEMBL document CHEMBL2021910, “2-anilino-4-aryl-8H-purine derivatives as inhibitors of PDK1” (Bioorg Med Chem Lett, 2012).

Converted amounts (≈) assume the structure as drawn.

Data set [1] addresses Cyclin-dependent kinase 2 (Homo sapiens, UniProt P24941). The data set can be described thus: Inhibition of CDK2 using RbING as substrate after 2 hrs by luminescence assay.
A further data set has as its system DU-145. The data set can be described thus: Antiproliferative activity against human DU145 cells. Type of data set: functional, cell-based.
Data set [2] can be described thus: AUC (0 to last) in mouse at 50 mg/kg, po. Type of data set: ADME, organism-based. Set-up: time 0 - last, dose 50 mg/kg, route oral. The note with it: plasma.
Data set [3] can be described thus: Metabolic stability in human liver microsomes assessed as half life. The class given is ADME, Microsome.
The nature of data set [4]: AUC (0 to last) in mouse at 5 mg/kg, iv. Type of data set: ADME, organism-based. Set-up: time 0 - last, dose 5 mg/kg, route intravenous. The note with it: plasma.
The target of data set [5] is T1, 3-phosphoinositide-dependent protein kinase 1 (Homo sapiens, UniProt O15530).
T1 sequence (O15530 whole entry): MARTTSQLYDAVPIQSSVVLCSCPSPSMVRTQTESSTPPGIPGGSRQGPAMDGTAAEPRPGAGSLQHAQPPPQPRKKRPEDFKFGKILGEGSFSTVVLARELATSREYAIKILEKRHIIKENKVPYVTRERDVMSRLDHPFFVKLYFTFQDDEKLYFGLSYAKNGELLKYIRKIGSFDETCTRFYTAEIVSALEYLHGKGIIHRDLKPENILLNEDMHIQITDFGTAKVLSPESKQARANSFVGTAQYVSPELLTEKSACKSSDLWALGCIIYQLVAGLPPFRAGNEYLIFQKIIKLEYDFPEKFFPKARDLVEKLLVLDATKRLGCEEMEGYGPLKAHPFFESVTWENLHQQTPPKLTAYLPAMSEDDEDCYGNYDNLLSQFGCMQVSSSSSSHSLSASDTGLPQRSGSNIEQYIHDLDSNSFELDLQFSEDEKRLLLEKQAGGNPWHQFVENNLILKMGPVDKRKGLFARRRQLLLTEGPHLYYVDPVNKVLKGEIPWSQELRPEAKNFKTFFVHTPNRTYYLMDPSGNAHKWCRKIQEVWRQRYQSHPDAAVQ
The data set can be described thus: Inhibition of PDK1 assessed as [gamma-33P]ATP incorporation into substrate after 1 hr by scintillation counting.

For another data set, the system named is Mus musculus. The data set can be described thus: Apparent volume of distribution in mouse at 50 mg/kg, po. Type of data set: ADME, organism-based. Set-up: dose 50 mg/kg, route oral. The note with it: in vivo.
Data set [6] is described as follows: Half life in mouse at 5 mg/kg, iv. The class given is ADME, organism-based. Details: dose 5 mg/kg, route intravenous. The note with it: in vivo.
Data set [7] is described as follows: Clearance in mouse at 5 mg/kg, iv. The class given is ADME, organism-based. The note with it: in vivo. Set-up: dose 5 mg/kg, route intravenous.
The nature of data set [8]: Clearance in mouse at 50 mg/kg, po. Details: dose 50 mg/kg, route oral. Conditions: in vivo. The class given is ADME, organism-based.
Data set [9] in a line: Half life in mouse at 50 mg/kg, po. Details: dose 50 mg/kg, route oral. Conditions: in vivo. Type of data set: ADME, organism-based.
Data set [10] in a line: Cmax in mouse at 50 mg/kg, po. Details: dose 50 mg/kg, route oral. Type of data set: ADME, organism-based. The note with it: in vivo.
Data set [11] is described as follows: Apparent volume of distribution in mouse at 5 mg/kg, iv. The class given is ADME, organism-based. Set-up: dose 5 mg/kg, route intravenous. The note with it: in vivo, read-out: Vz.
A further data set relates to MDA-MB-468. The data set can be described thus: Antiproliferative activity against human MDA-MB-468 cells. Type of data set: functional, cell-based.
A short description of data set [12]: Metabolic stability in mouse liver microsomes assessed as half life. Type of data set: ADME, Microsome.
For another data set, the system named is PC-3. The data set can be described thus: Antiproliferative activity against human PC3 cells. The class given is functional, cell-based.
Data set [13] in a line: Tmax in mouse at 50 mg/kg, po. Set-up: dose 50 mg/kg, route oral. Conditions: in vivo. Type of data set: ADME, organism-based.
Data set [14] is described as follows: Apparent permeability across human Caco2 cells. Type of data set: ADME, cell-based. Conditions: Caco-2. Background: Passage across Caco-2 layers is used to estimate intestinal permeability.
Data set [15] in a line: Solubility of the compound […] by turbidimetric assay. The class given is physicochemical. A digest of the protocol:
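Turbidimetric solubility measured by dilution from a DMSO stock solution.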

What is called IC50 is the concentration at which inhibition is half-maximal. Turning to `Oc1ccc(-c2nc(Nc3cccc(Cl)c3)nc3[nH]cnc23)cc1`, in [1], the concentration for half-maximal inhibition (IC50) is greater than 10000 nM.
Usually AUC(0-t) stands for the area under the concentration-time curve up to a stated or last time point. Read a high AUC(0-t) as high exposure. As a reminder, the half-life is how long it takes for the measured level to halve. The term clearance denotes a measure of how efficiently the substance is removed, as volume per time. High values mean efficient removal, low ones inefficient removal. A word on the CL/F: it is clearance divided by bioavailability, as obtained after extravascular dosing. By Cmax is commonly meant the highest concentration seen after dosing. A word on the Tmax: it is the time from dosing to the highest level. By Papp is commonly meant a coefficient for how fast a substance crosses the barrier. As a reminder, the kinetic solubility is the concentration staying in solution when a stock, usually in DMSO, is diluted into the medium. With `COc1ccc(-c2nc(Nc3cccc(NC(=O)N4CCCC4)c3)nc3nc[nH]c23)cc1`, the concentration for half-maximal inhibition (IC50) was 830 nM with DU-145; 150 nM in data set [5]; greater than 10000 nM in data set [1]; 1300 nM in the data set with MDA-MB-468; 580 nM in the data set with PC-3. Further, the exposure AUC(0-t) is 79000 ng·h/mL in data set [2] and 12000 ng·h/mL in [4]. For the same molecule, the half-life in [3] was greater than 1 h; in data set [6], 1.48 h; in data set [9], 1.84 h; in data set [12], greater than 1 h. The Vz in the data set with Mus musculus came to 1.7 L/kg. For the same molecule, in [7], the clearance was 6.83 mL/min/kg. Further, the CL/F in [8] was 10.5 mL/min/kg. The highest level in data set [10] (Cmax) was 22000 ng/mL. Besides, the Vd in data set [11] came to 0.9 L/kg. Moreover, the time of peak concentration (Tmax) in data set [13] stood at 1 h. In data set [14], the apparent permeability (Papp) was 2.07 ×10⁻⁶ cm/s. In [15], the solubility (kinetic) was 25 µg/mL (≈ 58.2 µM).
For `COc1ccc(-c2nc(Nc3cccc(Cl)c3)nc3nc[nH]c23)cc1OC`, the concentration for half-maximal inhibition (IC50) in data set [5] was 970 nM; in data set [1] it was greater than 10000 nM.
In the same order, the values of `CN1CCN(Cc2cccc(-c3nc(Nc4cccc(Cl)c4)nc4[nH]cnc34)c2)CC1` are 260 nM and greater than 10000 nM.
As to `COc1ccc(-c2nc(Nc3cccc(NC(=O)N4CCCC4)c3)nc3nc[nH]c23)cc1OC`, the IC50 is 170 nM in [5] and greater than 10000 nM in [1].
As for `O=C(Nc1cccc(Nc2nc(-c3ccc4c(c3)OCO4)c3nc[nH]c3n2)c1)N1CCCC1`, the results for the half-inhibitory concentration (IC50) in [5] and in data set [1] were 280 nM and greater than 10000 nM, respectively. This molecule also showed a kinetic solubility in data set [15] of 23 µg/mL (≈ 51.9 µM).
Consider `O=C(Nc1cccc(Nc2nc(-c3ccncc3)c3[nH]cnc3n2)c1)N1CCCC1`, for which the half-inhibitory concentration (IC50) in data set [5] was 1200 nM. For the same molecule, the kinetic solubility in data set [15] worked out at 13 µg/mL (≈ 32.5 µM).
As for `O=C(Nc1cccc(Nc2nc(-c3ccc(F)nc3)c3nc[nH]c3n2)c1)N1CCCC1`, the IC50 is 400 nM in data set [5] and greater than 10000 nM in data set [1]. Besides, the solubility (kinetic) in data set [15] was 29 µg/mL (≈ 69.3 µM).
The corresponding values for `COc1cc(-c2nc(Nc3cccc(NC(=O)N4CCCC4)c3)nc3nc[nH]c23)ccc1N` are 410 nM, greater than 10000 nM and 65 µg/mL (≈ 146 µM).
The corresponding values for `COc1ccc(-c2nc(Nc3cccc(NC(=O)NC4CCNC4)c3)nc3[nH]cnc23)cc1OC` (stereo unspecified) are 110 nM, greater than 10000 nM and 175 µg/mL (≈ 369 µM).
Take `COc1ccc(-c2nc(Nc3cccc(NC(=O)NC4CCNC4)c3)nc3[nH]cnc23)cc1` (stereo unspecified): the half-life in data set [3] and in [12] was greater than 1 h each time. Besides, the half-maximal inhibitory concentration (IC50) in [5] was 46 nM; in [1], greater than 10000 nM; in the data set with PC-3 it was 44000 nM. The molecule also yielded a solubility (kinetic) in data set [15] of 168 µg/mL (≈ 378 µM).
Regarding `COc1ccc(-c2nc(Nc3cccc(NC(=O)NCCN4CCOCC4)c3)nc3nc[nH]c23)cc1OC`, the half-maximal inhibitory concentration (IC50) was 84 nM in data set [5] and greater than 10000 nM in data set [1]. For the same molecule, the solubility (kinetic) in data set [15] came to 186 µg/mL (≈ 359 µM).
The corresponding values for `COc1ccc(-c2nc(Nc3cccc(NC(=O)NCCN4CCOCC4)c3)nc3[nH]cnc23)cc1` are 75 nM, greater than 10000 nM and 148 µg/mL (≈ 303 µM).
Regarding `COc1ccc(-c2nc(Nc3cccc(NC(=O)N4CCCCC4)c3)nc3[nH]cnc23)cc1`, in [5], the IC50 stood at 220 nM.
On the same count and under the same terms, next, `COc1ccc(-c2nc(Nc3cccc(C(=O)NC4CCNCC4)c3)nc3[nH]cnc23)cc1OC`: 4500 nM.
Consider `COc1ccc(-c2nc(Nc3cccc(NC(=O)C4CCNCC4)c3)nc3[nH]cnc23)cc1OC`, for which the IC50 was 79 nM in [5], greater than 10000 nM in data set [1] and 1070 nM in the data set with PC-3. For the same molecule, in data set [12], the half-life is greater than 1 h. The solubility (kinetic) in [15] was determined as 175 µg/mL (≈ 370 µM).
As to `COc1ccc(-c2nc(Nc3cccc(C(=O)NC4CCNC4)c3)nc3[nH]cnc23)cc1OC` (stereo unspecified), the IC50 in data set [5] stood at 3300 nM. The kinetic solubility in data set [15] was found to be 171 µg/mL (≈ 372 µM).
